ChEMBL document CHEMBL2029283, “Disubstituted 1,8-dipyrazolcarbazole derivatives as a new type of c-myc G-quadruplex binding ligands” (Bioorg Med Chem, 2012)
Calls of active or inactive are those of the source. The rule behind the calls is not given here.

Experiments:
HL-60 = assay: Cytotoxicity against human HL60 cells after 48 hrs by MTT assay; format: functional, cell-based; settings: HL-60, 48 h
Summary of the method: (§1)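 Cells kept in RPMI-1640 with 10% FBS, seeded at 1.0 × 10^ cells per well and exposed to graded compound for 48 h at 37 °C in 5% CO2. MTT (5 mg/mL solution) was then added for 4 h, formazan dissolved in DMSO, and OD read at 570 nm. Tests were run in triplicate, and IC50 was derived from mean OD versus concentration curves.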

Nucleic Acid [1] = assay: Binding affinity to G-quadruplex DNA Pu27 assessed as inhibition of hybridization with complementary strand after 3 mins by PCR-stop assay; format: nucleic-acid assay
Summary of the method: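 Taq polymerase-stop on Pu27 with its complementary strand, each oligomer 10 μM, in 1× PCR buffer with 0.16 mM dNTP, 2.5 U Taq and graded compound. Cycling was 94 °C 3 min, then 30 cycles of 94 °C 30 s, […] 30 s, 72 °C 30 s. Products were run on 15% nondenaturing PAGE in TBE and silver stained. IC50 was taken for inhibition of amplification.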

Nucleic Acid [2] = assay: Binding affinity to duplex DNA F10T assessed as change in melting temperature at 1 uM by FRET-melting assay; format: nucleic-acid assay
Summary of the method: (§2)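 FRET melting of FAM/TAMRA-labelled oligonucleotides (FPu18T, F21T or duplex F10T), each 0.2 μM, with compound 1.0 μM in 10 mM Tris-HCl pH 7.2 containing KCl. For competition, excess ds26 duplex (3 or 10 μM) was added.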

NCI-H460 = assay: Cytotoxicity against human NCI-H460 cells after 48 hrs by MTT assay; format: functional, cell-based; settings: NCI-H460, 48 h; summary of the method: as §1
Nucleic Acid [3] = assay: Binding affinity to c-myc G-quadruplex DNA FPu18T assessed as change in melting temperature at 1 uM by FRET-melting assay; format: nucleic-acid assay; summary of the method: as §2
ECV-304 = assay: Cytotoxicity against human ECV304 cells after 48 hrs by MTT assay; format: cell-based; settings: ECV-304, 48 h; summary of the method: as §1
HepG2 = assay: Cytotoxicity against human HepG2 cells after 48 hrs by MTT assay; format: functional, cell-based; settings: HepG2, 48 h; summary of the method: as §1
Nucleic Acid [4] = assay: Binding affinity to biotinylated-duplex DNA at 20 uM by SPR assay; format: nucleic-acid assay
Nucleic Acid [5] = assay: Binding affinity to biotinylated-c-myc G-quadruplex DNA FPu18T by SPR assay; format: nucleic-acid assay
Summary of the method: (§3)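 SPR with biotinylated DNA captured to about 1000 RU in flow cells 1 and 2, the third left blank as reference. Running buffer was 50 mM Tris-HCl pH 7.2, 100 mM KCl. Ligand at 0.3125–10 μM was injected for 150 s association and 300 s dissociation at 25 °C, with 1 M NaCl regeneration. Blank-subtracted sensorgrams were fitted with a Langmuir kinetic model.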

Nucleic Acid [6] = assay: Binding affinity to human telomeric G-quadruplex DNA F21T assessed as change in melting temperature at 1 uM by FRET-melting assay; format: nucleic-acid assay; summary of the method: as §2
Nucleic Acid [7] = assay: Binding affinity to c-myc G-quadruplex DNA FPu18T assessed as change in melting temperature at 1 uM by FRET-melting assay in presence of excess duplex oligomer ds26; format: nucleic-acid assay; summary of the method: as §2
Nucleic Acid [8] = assay: Binding affinity to biotinylated-telomeric G-quadruplex DNA HTG21 by SPR assay; format: nucleic-acid assay; summary of the method: as §3
Ramos [9] = assay: Suppression of c-myc mRNA level in human Ramos cells expressing NHE III1 at 10 uM by RT-PCR analysis; format: functional, cell-based
Summary of the method: (§4)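 Ramos or CA46 cells were seeded at 100,000 per well and treated for 4 days with 1, 2.5, 5 or 10 μM compound or DMSO. Total RNA was extracted in Redzol and reverse-transcribed with oligo dT18 at 42 °C for 1 h. c-myc (91 bp) and β-actin (541 bp) were PCR-amplified and run on 1% agarose. Densitometry values were normalized to β-actin.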

Ramos [10] = assay: Decrease in c-myc expression in human Ramos cells expressing NHE III1 at 2.5 uM by RT-PCR analysis; format: functional, cell-based; summary of the method: as §4
Nucleic Acid [11] = assay: Binding affinity to c-myc G-quadruplex DNA FPu18T assessed as conformational changes at 25 uM by CD spectrophotometric analysis in absence of K+ ions; format: nucleic-acid assay
Summary of the method: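 CD spectra of Pu18 (5 μM) with ligand at 25 μM in 10 mM Tris-HCl pH 7.2 with no KCl. Samples were annealed from 95 °C and held at 4 °C for ≥6 h. Spectra were recorded over 220–450 nm with 1 nm bandwidth, averaging two scans.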

Nucleic Acid [12] = assay: Binding affinity to c-myc G-quadruplex DNA FPu18T assessed as change in CD spectra at 25 uM by CD spectrophotometric analysis in presence of 100 mM K+ ions; format: nucleic-acid assay
Summary of the method: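 CD spectra of Pu18 (5 μM) with ligand at 25 μM in 10 mM Tris-HCl pH 7.2 plus 100 mM KCl. Samples were heated to 95 °C, slowly cooled and held at 4 °C for ≥6 h. Spectra were recorded over 220–450 nm with 1 nm bandwidth and 0.5 s per point, averaging two scans.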

CA46 = assay: Decrease in c-myc expression in promoter element P1 and P2-deficient human CA46 cells by RT-PCR analysis; format: functional, cell-based; summary of the method: as §4
Nucleic Acid [13] = assay: Selectivity ratio of Kd for biotinylated-telomeric G-quadruplex DNA HTG21 to Kd for biotinylated-c-myc G-quadruplex DNA FPu18T; format: nucleic-acid assay; summary of the method: as §3
Nucleic Acid [14] = assay: Binding affinity to biotinylated-telomeric G-quadruplex DNA HTG21 at 20 uM by SPR assay; format: nucleic-acid assay
Nucleic Acid [15] = assay: Binding affinity to biotinylated-c-myc G-quadruplex DNA FPu18T at 20 uM by SPR assay; format: nucleic-acid assay

O=C(CN1CCCC1)Nc1cc(-n2cccn2)c2[nH]c3c(-n4cccn4)cc(NC(=O)CN4CCCC4)cc3c2c1
IC50 (HL-60): 1.9 µM
IC50 (Nucleic Acid [1]): 5.2 µM
ΔTm (Nucleic Acid [2]): 0.3 °C
IC50 (NCI-H460): 2.7 µM
ΔTm (Nucleic Acid [3]): 9.3 °C
IC50 (ECV-304): 22.2 µM
IC50 (HepG2): 2.7 µM
Activity (Nucleic Acid [4]): inactive
Kd (Nucleic Acid [5]): 0.694 µM
ΔTm (Nucleic Acid [6]): 6.3 °C
Activity (Nucleic Acid [7]): Active
Kd (Nucleic Acid [8]): 2.97 µM

O=C(CCN1CCCCC1)Nc1cc(-n2cccn2)c2[nH]c3c(-n4cccn4)cc(NC(=O)CCN4CCCCC4)cc3c2c1
IC50 (HL-60): 1.2 µM
IC50 (Nucleic Acid [1]): 4.9 µM
ΔTm (Nucleic Acid [2]): 0.3 °C
IC50 (NCI-H460): 2.7 µM
Activity (Ramos [9]): Active
Activity (Ramos [10]): Active
ΔTm (Nucleic Acid [3]): 12.1 °C
IC50 (ECV-304): 25 µM
IC50 (HepG2): 5.1 µM
Activity (Nucleic Acid [11]): Active
Activity (Nucleic Acid [12]): Active
Activity (Nucleic Acid [4]): inactive
Activity (CA46): inactive
Kd (Nucleic Acid [5]): 0.135 µM
ΔTm (Nucleic Acid [6]): 9.7 °C
Activity (Nucleic Acid [7]): Active
Kd (Nucleic Acid [8]): 1.88 µM

O=C(CCN1CCCC1)Nc1cc(-n2cccn2)c2[nH]c3c(-n4cccn4)cc(NC(=O)CCN4CCCC4)cc3c2c1
IC50 (HL-60): 2.2 µM
IC50 (Nucleic Acid [1]): 3.6 µM
ΔTm (Nucleic Acid [2]): 0.5 °C
IC50 (NCI-H460): 3.5 µM
ΔTm (Nucleic Acid [3]): 15.1 °C
IC50 (ECV-304): 25.2 µM
IC50 (HepG2): 4.2 µM
Ratio (Nucleic Acid [13]): > 20
Activity (Nucleic Acid [12]): Active
Activity (Nucleic Acid [4]): inactive
Kd (Nucleic Acid [5]): 0.131 µM
ΔTm (Nucleic Acid [6]): 10.7 °C
Activity (Nucleic Acid [7]): Active
Kd (Nucleic Acid [8]): 2.64 µM

CCN(CC)CCC(=O)Nc1cc(-n2cccn2)c2[nH]c3c(-n4cccn4)cc(NC(=O)CCN(CC)CC)cc3c2c1
IC50 (HL-60): 1.9 µM
IC50 (Nucleic Acid [1]): 6.3 µM
ΔTm (Nucleic Acid [2]): 0.3 °C
IC50 (NCI-H460): 2.6 µM
ΔTm (Nucleic Acid [3]): 18.1 °C
IC50 (ECV-304): 23.3 µM
IC50 (HepG2): 2.7 µM
Activity (Nucleic Acid [12]): Active
Activity (Nucleic Acid [4]): inactive
Kd (Nucleic Acid [5]): 0.233 µM
ΔTm (Nucleic Acid [6]): 11.9 °C
Activity (Nucleic Acid [7]): Active
Kd (Nucleic Acid [8]): 2.59 µM

O=C(CN1CCCCC1)Nc1cc(-n2cccn2)c2[nH]c3c(-n4cccn4)cc(NC(=O)CN4CCCCC4)cc3c2c1
IC50 (HL-60): 2.4 µM
IC50 (Nucleic Acid [1]): > 20 µM
ΔTm (Nucleic Acid [2]): 0.1 °C
IC50 (NCI-H460): 3.3 µM
ΔTm (Nucleic Acid [3]): 5.5 °C
IC50 (ECV-304): 27.3 µM
IC50 (HepG2): 5.6 µM
Activity (Nucleic Acid [4]): inactive
Kd (Nucleic Acid [5]): 1.46 µM
ΔTm (Nucleic Acid [6]): 4 °C
Activity (Nucleic Acid [7]): Active
Kd (Nucleic Acid [8]): 8.07 µM

O=C(CCN1CCOCC1)Nc1cc(-n2cccn2)c2[nH]c3c(-n4cccn4)cc(NC(=O)CCN4CCOCC4)cc3c2c1
IC50 (HL-60): 1.7 µM
IC50 (Nucleic Acid [1]): > 20 µM
ΔTm (Nucleic Acid [2]): 0.3 °C
IC50 (NCI-H460): 2.8 µM
Activity (Nucleic Acid [14]): inactive
ΔTm (Nucleic Acid [3]): 7.3 °C
Activity (Nucleic Acid [15]): inactive
IC50 (ECV-304): 26.2 µM
IC50 (HepG2): 6.9 µM
Activity (Nucleic Acid [4]): inactive
ΔTm (Nucleic Acid [6]): 4.2 °C
Activity (Nucleic Acid [7]): Active

O=C(CN1CCOCC1)Nc1cc(-n2cccn2)c2[nH]c3c(-n4cccn4)cc(NC(=O)CN4CCOCC4)cc3c2c1
IC50 (HL-60): 3.9 µM
IC50 (Nucleic Acid [1]): > 20 µM
ΔTm (Nucleic Acid [2]): 0.2 °C
IC50 (NCI-H460): 3.9 µM
Activity (Nucleic Acid [14]): inactive
ΔTm (Nucleic Acid [3]): 4.4 °C
Activity (Nucleic Acid [15]): inactive
IC50 (ECV-304): 29.3 µM
IC50 (HepG2): 6.1 µM
Activity (Nucleic Acid [4]): inactive
ΔTm (Nucleic Acid [6]): 1.2 °C
Activity (Nucleic Acid [7]): Active

CCN(CC)CC(=O)Nc1cc(-n2cccn2)c2[nH]c3c(-n4cccn4)cc(NC(=O)CN(CC)CC)cc3c2c1
IC50 (HL-60): 2 µM
IC50 (Nucleic Acid [1]): > 20 µM
ΔTm (Nucleic Acid [2]): 0.6 °C
IC50 (NCI-H460): 2.5 µM
ΔTm (Nucleic Acid [3]): 7.4 °C
IC50 (ECV-304): 22.8 µM
IC50 (HepG2): 3 µM
Activity (Nucleic Acid [4]): inactive
Kd (Nucleic Acid [5]): 2.03 µM
ΔTm (Nucleic Acid [6]): 3.6 °C
Activity (Nucleic Acid [7]): Active
Kd (Nucleic Acid [8]): 6.86 µM
